Reference: ChEMBL document CHEMBL1123207, “Synthesis and structure-activity relationships of antibacterial phosphonopeptides incorporating (1-aminoethyl)phosphonic acid and (aminomethyl)phosphonic acid” (1986)
Converted amounts (≈) assume the structure as drawn.

Legend:
Serratia marcescens = test: Compound was tested for its antibacterial activity against Serratia marcescens ATCC 14756 strain.; format: functional
Salmonella typhimurium = test: Compound was tested for its antibacterial activity against Salmonella Typhimurium 538003 strain.; format: functional, Salmonella enterica subsp. enterica serovar Typhimurium; settings: Salmonella enterica
Escherichia coli [1] = test: Compound was tested for its antibacterial activity against Escherichia coli NCIB 8879 strain.; format: functional
Klebsiella aerogenes = test: Compound was tested for its antibacterial activity against Klebsiella aerogenes 331001 strain.; format: functional
Enterobacter = test: Compound was tested for its antibacterial activity against Enterobacter 250002 strain.; format: functional
Haemophilus influenzae [2] = test: Compound was tested for its antibacterial activity against Haemophilus influenzae NCTC 4560 strain.; format: functional
Enterococcus faecalis [3] = test: Compound was tested for its antibacterial activity against Streptococcus faecalis 58511 strain.; format: functional
Staphylococcus aureus [4] = test: Compound was tested for its antibacterial activity against Staphylococcus aureus NCIB 8625 strain.; format: functional
Escherichia coli [5] = test: In vivo antibacterial activity was measured relative to alafosfalin against Escherichia coli 281007 strain after po administration.; format: functional
Summary of the method: (§1)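 Mouse septicaemia model infected with E. coli 281007. Compound was dosed at 1, 3 and 5 h after infection, orally (po) for line 13 and subcutaneously (sc) for line 14. Activity is the relative molar activity of the analogue versus the L-Ala-L-Ala(P) reference, with both CD50 values taken in µmol/kg.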

Haemophilus influenzae [6] = test: Compound was tested in vitro for its antibacterial activity against Haemophilus influenzae NCTC 4560 strain.; format: functional
Escherichia coli [7] = test: Compound was tested in vitro for its antibacterial activity against Escherichia coli NCIB 8879 strain.; format: functional
Escherichia coli [8] = test: In vivo antibacterial activity was measured relative to alafosfalin against Escherichia coli 281007 strain after sc administration.; format: functional; summary of the method: as §1
Enterococcus faecalis [9] = test: Compound was tested in vitro for its antibacterial activity against Streptococcus faecalis FS5 strain.; format: functional
Staphylococcus aureus [10] = test: Compound was tested in vitro for its antibacterial activity against Staphylococcus aureus 561037 strain.; format: functional

SMILES | MIC (Serratia marcescens) | MIC (Salmonella typhimurium) | MIC (Escherichia coli [1]) | MIC (Klebsiella aerogenes) | MIC (Enterobacter) | MIC (Haemophilus influenzae [2]) | MIC (Enterococcus faecalis [3]) | MIC (Staphylococcus aureus [4]) | CD50 (Escherichia coli [5]) | MIC (Haemophilus influenzae [6]) | MIC (Escherichia coli [7]) | CD50 (Escherichia coli [8]) | MIC (Enterococcus faecalis [9]) | MIC (Staphylococcus aureus [10])
C[C@@H](NC(=O)[C@@H](N)Cc1ccccc1)P(=O)(O)O | 4 µg/mL (≈ 14.7 µM) | 32 µg/mL (≈ 118 µM) | 0.5 µg/mL (≈ 1.84 µM) | 1 µg/mL (≈ 3.67 µM) | 2 µg/mL (≈ 7.35 µM) | 32 µg/mL (≈ 118 µM) | 2 µg/mL (≈ 7.35 µM) | 4 µg/mL (≈ 14.7 µM) | – | – | – | – | – | –
C[C@@H](NC(=O)[C@@H](N)CC[S+](C)[O-])P(=O)(O)O (stereo not given in full) | 32 µg/mL (≈ 118 µM) | > 128 µg/mL | 4 µg/mL (≈ 14.7 µM) | 4 µg/mL (≈ 14.7 µM) | 32 µg/mL (≈ 118 µM) | 16 µg/mL (≈ 58.8 µM) | 4 µg/mL (≈ 14.7 µM) | 8 µg/mL (≈ 29.4 µM) | – | – | – | – | – | –
CCC[C@H](NC(=O)CNC)C(=O)N[C@@H](CCC)C(=O)N[C@H](C)P(=O)(O)O | – | – | – | – | – | – | – | – | 1.1 relative molar activity | 0.015 µg/mL (≈ 0.038 µM) | 0.04 µg/mL (≈ 0.101 µM) | 1.9 relative molar activity | 0.12 µg/mL (≈ 0.304 µM) | 16 µg/mL (≈ 40.6 µM)
C[C@@H](NC(=O)[C@@H](N)CF)P(=O)(O)O | – | 32 µg/mL (≈ 149 µM) | 0.25 µg/mL (≈ 1.17 µM) | 4 µg/mL (≈ 18.7 µM) | 32 µg/mL (≈ 149 µM) | 8 µg/mL (≈ 37.4 µM) | 32 µg/mL (≈ 149 µM) | 16 µg/mL (≈ 74.7 µM) | – | – | – | – | – | –
C[C@@H](NC(=O)[C@@H](N)CCC/N=C(\N)N[N+](=O)[O-])P(=O)(O)O | 4 µg/mL (≈ 12.3 µM) | 64 µg/mL (≈ 196 µM) | 0.5 µg/mL (≈ 1.53 µM) | 2 µg/mL (≈ 6.13 µM) | 8 µg/mL (≈ 24.5 µM) | – | 2 µg/mL (≈ 6.13 µM) | 32 µg/mL (≈ 98.1 µM) | – | – | – | – | – | –
CSCC[C@H](N)C(=O)N[C@H](C)P(=O)(O)O | 2 µg/mL (≈ 7.8 µM) | 8 µg/mL (≈ 31.2 µM) | 0.25 µg/mL (≈ 0.976 µM) | 0.12 µg/mL (≈ 0.468 µM) | 1 µg/mL (≈ 3.9 µM) | 16 µg/mL (≈ 62.4 µM) | 1 µg/mL (≈ 3.9 µM) | 1 µg/mL (≈ 3.9 µM) | – | – | – | – | – | –
C[C@@H](NC(=O)[C@@H](N)CCCN=C(N)N)P(=O)(O)O | 2 µg/mL (≈ 7.11 µM) | 32 µg/mL (≈ 114 µM) | 0.25 µg/mL (≈ 0.889 µM) | < 0.12 µg/mL | 1 µg/mL (≈ 3.56 µM) | 128 µg/mL (≈ 455 µM) | 16 µg/mL (≈ 56.9 µM) | 16 µg/mL (≈ 56.9 µM) | 7.7 relative molar activity | 128 µg/mL (≈ 455 µM) | 0.25 µg/mL (≈ 0.889 µM) | 8.3 relative molar activity | 16 µg/mL (≈ 56.9 µM) | 16 µg/mL (≈ 56.9 µM)
CCCSC[C@H](N)C(=O)N[C@H](C)P(=O)(O)O | 0.5 µg/mL (≈ 1.85 µM) | 0.25 µg/mL (≈ 0.925 µM) | 0.06 µg/mL (≈ 0.222 µM) | 0.03 µg/mL (≈ 0.111 µM) | 0.06 µg/mL (≈ 0.222 µM) | 64 µg/mL (≈ 237 µM) | 2 µg/mL (≈ 7.4 µM) | 8 µg/mL (≈ 29.6 µM) | – | – | – | – | – | –
C[C@H](N)C(=O)N[C@@H](C)C(=O)N[C@H](C)P(=O)(O)O | – | – | – | – | – | – | – | – | – | 0.06 µg/mL (≈ 0.225 µM) | 0.5 µg/mL (≈ 1.87 µM) | – | 0.06 µg/mL (≈ 0.225 µM) | 4 µg/mL (≈ 15 µM)
CCC[C@H](NC(=O)[C@H](CC(C)C)NC)C(=O)N[C@@H](CCC)C(=O)N[C@H](C)P(=O)(O)O | – | – | – | – | – | – | – | – | – | 0.25 µg/mL (≈ 0.555 µM) | 2 µg/mL (≈ 4.44 µM) | – | 0.25 µg/mL (≈ 0.555 µM) | 32 µg/mL (≈ 71 µM)
C[C@H](N)C(=O)N[C@@H](C)C(=O)N[C@@H](C)C(=O)N[C@H](C)P(=O)(O)O | – | – | – | – | – | – | – | – | – | 0.06 µg/mL (≈ 0.177 µM) | 0.12 µg/mL (≈ 0.355 µM) | – | 0.25 µg/mL (≈ 0.739 µM) | 32 µg/mL (≈ 94.6 µM)
CCC[C@H](NC(=O)[C@H](CCC)NC(=O)[C@@H](NC)C(C)C)C(=O)N[C@H](C)P(=O)(O)O | – | – | – | – | – | – | – | – | – | 0.25 µg/mL (≈ 0.573 µM) | 16 µg/mL (≈ 36.7 µM) | – | 8 µg/mL (≈ 18.3 µM) | > 128 µg/mL
CCC[C@H](NC)C(=O)N[C@@H](CCC)C(=O)N[C@@H](CCC)C(=O)N[C@H](C)P(=O)(O)O | – | – | – | – | – | – | – | – | – | 0.25 µg/mL (≈ 0.573 µM) | 0.5 µg/mL (≈ 1.15 µM) | – | 0.06 µg/mL (≈ 0.137 µM) | 8 µg/mL (≈ 18.3 µM)
C[C@@H](NC(=O)[C@@H](N)CCS(C)(=O)=O)P(=O)(O)O | > 128 µg/mL | > 128 µg/mL | 16 µg/mL (≈ 55.5 µM) | 32 µg/mL (≈ 111 µM) | > 128 µg/mL | 32 µg/mL (≈ 111 µM) | 4 µg/mL (≈ 13.9 µM) | 32 µg/mL (≈ 111 µM) | – | – | – | – | – | –
C[C@@H](NC(=O)[C@@H](N)Cc1cccs1)P(=O)(O)O | 4 µg/mL (≈ 14.4 µM) | 4 µg/mL (≈ 14.4 µM) | 0.5 µg/mL (≈ 1.8 µM) | 0.25 µg/mL (≈ 0.898 µM) | 1 µg/mL (≈ 3.59 µM) | 32 µg/mL (≈ 115 µM) | 2 µg/mL (≈ 7.19 µM) | 32 µg/mL (≈ 115 µM) | – | – | – | – | – | –
C[C@@H](NC(=O)[C@@H](N)CCCCN=C(N)N)P(=O)(O)O | 2 µg/mL (≈ 6.77 µM) | 2 µg/mL (≈ 6.77 µM) | 0.25 µg/mL (≈ 0.847 µM) | 0.12 µg/mL (≈ 0.406 µM) | 2 µg/mL (≈ 6.77 µM) | 64 µg/mL (≈ 217 µM) | 2 µg/mL (≈ 6.77 µM) | 128 µg/mL (≈ 433 µM) | – | – | – | – | – | –
CSC[C@H](N)C(=O)N[C@H](C)P(=O)(O)O | 0.5 µg/mL (≈ 2.06 µM) | 0.25 µg/mL (≈ 1.03 µM) | 0.03 µg/mL (≈ 0.124 µM) | 0.03 µg/mL (≈ 0.124 µM) | 0.03 µg/mL (≈ 0.124 µM) | 4 µg/mL (≈ 16.5 µM) | 2 µg/mL (≈ 8.26 µM) | 16 µg/mL (≈ 66.1 µM) | – | – | – | – | – | –
CCC[C@H](N)C(=O)N[C@H](C)P(=O)(O)O | 0.5 µg/mL (≈ 2.23 µM) | 0.25 µg/mL (≈ 1.12 µM) | 0.03 µg/mL (≈ 0.134 µM) | 0.015 µg/mL (≈ 0.0669 µM) | 0.25 µg/mL (≈ 1.12 µM) | 4 µg/mL (≈ 17.8 µM) | 1 µg/mL (≈ 4.46 µM) | 8 µg/mL (≈ 35.7 µM) | 1.1 relative molar activity | 4 µg/mL (≈ 17.8 µM) | 0.03 µg/mL (≈ 0.134 µM) | 8.8 relative molar activity | 1 µg/mL (≈ 4.46 µM) | 8 µg/mL (≈ 35.7 µM)
CNCC(=O)N[C@@H](C)C(=O)N[C@@H](C)C(=O)N[C@H](C)P(=O)(O)O | – | – | – | – | – | – | – | – | 1.05 relative molar activity | 0.03 µg/mL (≈ 0.0887 µM) | 0.016 µg/mL (≈ 0.0473 µM) | 8 relative molar activity | 0.06 µg/mL (≈ 0.177 µM) | > 128 µg/mL
C[C@@H](NC(=O)[C@@H](N)CS)P(=O)(O)O | > 128 µg/mL | > 128 µg/mL | 32 µg/mL (≈ 140 µM) | 16 µg/mL (≈ 70.1 µM) | > 128 µg/mL | > 128 µg/mL | > 128 µg/mL | > 128 µg/mL | – | – | – | – | – | –
C[C@H](N)C(=O)N[C@@H](C)P(=O)(O)O [ALAFOSFALIN] | 8 µg/mL (≈ 40.8 µM) | 64 µg/mL (≈ 326 µM) | 1 µg/mL (≈ 5.1 µM) | 0.5 µg/mL (≈ 2.55 µM) | 1 µg/mL (≈ 5.1 µM) | 64 µg/mL (≈ 326 µM) | 2 µg/mL (≈ 10.2 µM) | 32 µg/mL (≈ 163 µM) | 1 relative molar activity | 4 µg/mL (≈ 20.4 µM) | 0.5 µg/mL (≈ 2.55 µM) | 1 relative molar activity | 2 µg/mL (≈ 10.2 µM) | 4 µg/mL (≈ 20.4 µM)
